Experimental findings from ChEMBL document CHEMBL1141029, “Allosteric inhibitors of Akt1 and Akt2: discovery of [1,2,4]triazolo[3,4-f][1,6]naphthyridines with potent and balanced activity” (Bioorg Med Chem Lett, 2009) are described below.

Molecules are shown by their SMILES.

Series [1] has as its target T1, RAC-beta serine/threonine-protein kinase (Homo sapiens, UniProt P31751). Nature of the series: Inhibition of human cloned Akt2 expressed in Drosophila S2 cells by HTRF assay. It counts as cell-based. A general note: In TR-FRET formats the signal depends on donor and acceptor labels being close together.
Series [2] concerns the target T2, Serine/threonine-protein kinase Sgk1 (Homo sapiens, UniProt O00141).
T2 sequence (O00141 whole entry): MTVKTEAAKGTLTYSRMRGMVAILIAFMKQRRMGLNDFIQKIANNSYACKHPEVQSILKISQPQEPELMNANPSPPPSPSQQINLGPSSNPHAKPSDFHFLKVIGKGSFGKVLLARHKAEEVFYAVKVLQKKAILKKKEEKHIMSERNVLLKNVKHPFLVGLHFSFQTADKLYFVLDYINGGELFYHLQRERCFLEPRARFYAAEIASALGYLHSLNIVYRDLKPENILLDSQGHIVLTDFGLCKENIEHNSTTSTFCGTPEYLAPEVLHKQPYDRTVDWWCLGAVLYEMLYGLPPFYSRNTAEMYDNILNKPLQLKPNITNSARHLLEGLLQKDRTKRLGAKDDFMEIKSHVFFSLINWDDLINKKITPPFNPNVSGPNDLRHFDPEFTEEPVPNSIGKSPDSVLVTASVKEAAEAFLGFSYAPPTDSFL
In words: Inhibition of SGK.

A short description of series [3]: Inhibition of PKA.
For series [4], the target named is T3, RAC-alpha serine/threonine-protein kinase (Homo sapiens, UniProt P31749). Nature of the series: Inhibition of Akt1 by cell based assay.
Series [5] addresses T1, RAC-beta serine/threonine-protein kinase. In words: Inhibition of Akt2 by cell based assay.
A short description of series [6]: Inhibition of PKC.
Series [7] concerns the target T3, RAC-alpha serine/threonine-protein kinase. In words: Inhibition of human cloned Akt1 expressed in Drosophila S2 cells by HTRF assay. It counts as cell-based.
Series [8] has as its system Mus musculus. Nature of the series: Inhibition of Akt1 phosphorylation in lung of nude mouse xenografted with C33a cells at 18 mg/mL administered through mini-pump after 20 hrs by IP kinase assay. It counts as functional. An outline of the steps: (§1)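 Nude mice bearing C33a cervical carcinoma tumours, 3 per concentration. Hydrochloride salt in 25% hydroxypropyl-b-cyclodextrin given by mini-pump at 8 µL/hr for 20 hrs, pump solution 70 or 18 mg/mL. Blood drawn for PK at 3, 6, 8, 11 and 20 h, so steady-state blood level is known. Euthanized at 20 h. Akt1 and Akt2 phosphorylation activity measured in lung as % inhibition.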

Series [9] deals with Mus musculus. In words: Inhibition of Akt2 phosphorylation in lung of nude mouse xenografted with C33a cells at 18 mg/mL administered through mini-pump after 20 hrs by IP kinase assay. It counts as functional. An outline of the steps:
as §1

Series [10] can be described thus: Drug level in blood of nude mouse xenografted with […] at 70 mg/mL after 20 hrs. It counts as ADME, tissue-based. Conditions: whole blood, read-out: Drug uptake. The method, boiled down: as §1
Series [11] is described as follows: Drug level in blood of nude mouse xenografted with […] at 18 mg/mL after 20 hrs. It counts as ADME, tissue-based. The settings on record: whole blood, read-out: Drug uptake. An outline of the steps: as §1
Series [12] has as its target Voltage-gated inwardly rectifying potassium channel KCNH2 (Homo sapiens, UniProt Q12809). Nature of the series: Inhibition of human ERG expressed in HEK cells by competitive radioligand binding assay. It counts as cell-based, HEK293.
The test system of series [13] is Mus musculus. In words: Inhibition of Akt2 phosphorylation in lung of nude mouse xenografted with C33a cells at 70 mg/mL administered through mini-pump after 20 hrs by IP kinase assay. It counts as functional. The method, boiled down:
as §1

For series [14], the system named is Mus musculus. Nature of the series: Inhibition of Akt2 phosphorylation in lung of nude mouse xenografted with C33a cells at 10 mg/mL administered through mini-pump after 20 hrs by IP kinase assay. It counts as functional.
The subject of series [15] is Mus musculus. Nature of the series: Inhibition of Akt1 phosphorylation in lung of nude mouse xenografted with C33a cells at 70 mg/mL administered through mini-pump after 20 hrs by IP kinase assay. Conditions: in the assay text read “10 mg/mL” for “70 mg/mL”. It counts as functional.
Series [16] is described as follows: Drug level in blood of nude mouse xenografted with […] at 10 mg/mL after 20 hrs. It counts as ADME, tissue-based. Conditions: whole blood, read-out: Drug uptake.

One may read the IC50 as the concentration that inhibits the measured activity by half.

T3 sequence (P31749 whole entry): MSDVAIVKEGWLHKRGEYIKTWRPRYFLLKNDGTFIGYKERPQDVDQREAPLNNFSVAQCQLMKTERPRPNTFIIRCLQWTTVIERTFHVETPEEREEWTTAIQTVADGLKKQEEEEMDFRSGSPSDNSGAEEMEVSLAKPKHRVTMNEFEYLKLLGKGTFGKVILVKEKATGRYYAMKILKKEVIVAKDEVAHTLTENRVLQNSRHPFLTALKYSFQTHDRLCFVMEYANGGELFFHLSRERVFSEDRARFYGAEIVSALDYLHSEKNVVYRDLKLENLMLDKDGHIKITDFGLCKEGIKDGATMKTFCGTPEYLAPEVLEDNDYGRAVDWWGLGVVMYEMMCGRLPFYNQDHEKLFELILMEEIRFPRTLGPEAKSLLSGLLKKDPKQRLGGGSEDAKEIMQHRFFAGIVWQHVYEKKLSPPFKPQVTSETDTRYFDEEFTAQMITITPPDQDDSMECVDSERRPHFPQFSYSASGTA
Chain of Voltage-gated inwardly rectifying potassium channel KCNH2 (Q12809 whole entry): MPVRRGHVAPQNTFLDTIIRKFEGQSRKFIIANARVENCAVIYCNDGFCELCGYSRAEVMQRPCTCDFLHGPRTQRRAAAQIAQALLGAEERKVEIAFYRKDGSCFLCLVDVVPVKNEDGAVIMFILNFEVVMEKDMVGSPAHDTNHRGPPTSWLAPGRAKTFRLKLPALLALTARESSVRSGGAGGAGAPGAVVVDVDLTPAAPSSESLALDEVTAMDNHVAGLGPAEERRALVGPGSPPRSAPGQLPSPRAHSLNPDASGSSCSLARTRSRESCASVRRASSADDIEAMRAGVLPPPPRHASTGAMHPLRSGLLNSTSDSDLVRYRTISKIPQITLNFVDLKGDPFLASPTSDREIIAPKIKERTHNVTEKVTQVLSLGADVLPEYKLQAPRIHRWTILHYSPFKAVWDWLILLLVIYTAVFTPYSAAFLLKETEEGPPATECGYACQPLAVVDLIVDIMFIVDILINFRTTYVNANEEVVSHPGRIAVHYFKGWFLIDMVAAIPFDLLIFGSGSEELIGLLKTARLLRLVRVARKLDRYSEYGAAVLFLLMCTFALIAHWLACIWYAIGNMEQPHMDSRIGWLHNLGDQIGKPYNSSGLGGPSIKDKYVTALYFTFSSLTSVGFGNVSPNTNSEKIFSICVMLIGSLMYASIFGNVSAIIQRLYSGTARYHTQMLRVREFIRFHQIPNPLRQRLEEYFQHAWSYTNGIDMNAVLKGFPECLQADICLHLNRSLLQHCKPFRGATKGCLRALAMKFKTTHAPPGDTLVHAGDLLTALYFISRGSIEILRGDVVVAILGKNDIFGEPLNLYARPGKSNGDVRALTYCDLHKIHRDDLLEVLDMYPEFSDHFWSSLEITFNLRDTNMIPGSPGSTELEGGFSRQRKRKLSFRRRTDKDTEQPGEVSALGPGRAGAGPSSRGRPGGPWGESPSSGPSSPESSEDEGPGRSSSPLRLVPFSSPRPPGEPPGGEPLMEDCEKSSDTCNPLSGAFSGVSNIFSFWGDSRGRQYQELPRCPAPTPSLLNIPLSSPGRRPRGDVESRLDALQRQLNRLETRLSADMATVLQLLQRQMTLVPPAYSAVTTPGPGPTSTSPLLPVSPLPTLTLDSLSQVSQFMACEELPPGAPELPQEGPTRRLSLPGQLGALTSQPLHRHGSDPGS
T1 sequence (P31751 whole entry): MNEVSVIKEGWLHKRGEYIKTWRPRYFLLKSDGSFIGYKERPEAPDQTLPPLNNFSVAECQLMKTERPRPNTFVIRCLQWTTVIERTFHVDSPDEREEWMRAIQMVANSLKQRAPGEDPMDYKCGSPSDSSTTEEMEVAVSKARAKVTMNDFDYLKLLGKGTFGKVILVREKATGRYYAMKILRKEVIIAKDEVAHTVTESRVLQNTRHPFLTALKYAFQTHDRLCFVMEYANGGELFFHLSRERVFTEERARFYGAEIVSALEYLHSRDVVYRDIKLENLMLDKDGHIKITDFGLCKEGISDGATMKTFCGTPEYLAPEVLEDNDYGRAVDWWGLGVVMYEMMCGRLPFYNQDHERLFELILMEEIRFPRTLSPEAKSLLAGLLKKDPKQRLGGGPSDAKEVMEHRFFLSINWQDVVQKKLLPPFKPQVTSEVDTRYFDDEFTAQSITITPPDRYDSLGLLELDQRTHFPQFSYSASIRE

With `OCCNCc1nnc2c3cc(-c4ccccc4)c(-c4ccc(CN5CCC(c6n[nH]c(-c7ccccn7)n6)CC5)cc4)nc3ccn12`, the IC50 in series [1] is 77.9 nM; in series [2], > 50000 nM; in series [3], > 50000 nM; in series [4], 41.8 nM; in series [5], 251 nM; in [6], > 50000 nM. In series [7], this compound came in with an IC50 of 17 nM.
`Cc1nnc2c3cc(-c4ccccc4)c(-c4ccc(CN5CCC(c6n[nH]c(-c7ccccn7)n6)CC5)cc4)nc3ccn12`: the IC50 in [1] was 14.6 nM; in [2] it was > 50000 nM; in series [3], > 50000 nM; in series [4] it was 24.6 nM; in series [5], 177 nM; in series [6], > 50000 nM. The same compound came in with an IC50 in series [7] of 4.6 nM.
Turning to `CN1CCN(Cc2nnc3c4cc(-c5ccccc5)c(-c5ccc(CN6CCC(c7n[nH]c(-c8ccccn8)n7)CC6)cc5)nc4ccn23)CC1`, the IC50 is 55.1 nM in series [1]; > 50000 nM in series [2]; > 50000 nM in series [3]; 62.5 nM in series [4]; 376 nM in series [5]; > 50000 nM in [6]. Besides, the midpoint of inhibition in [7], the IC50, lay at 9.9 nM.
For the compound `c1ccc(-c2cc3c(ccn4cnnc34)nc2-c2ccc(CN3CCC(c4n[nH]c(-c5ccccn5)n4)CC3)cc2)cc1`, the “inhibition (INH)” value in the series on Mus musculus [8] stood at 92%; with Mus musculus [9], 41%; with Mus musculus [13], 35%. Also, the IC50 is > 50000 nM in series [2]; > 50000 nM in [3]; 5 nM in series [4]; 41 nM in [5]; > 50000 nM in [6]; > 10000 nM in series [12]. In addition, in series [7], the IC50 came out at 4 nM. Besides, the concentration at 20 h in [10] came out at 1700 nM; in series [11] it was 1800 nM.
As to `Nc1nnc2c3cc(-c4ccccc4)c(-c4ccc(CN5CCC(c6n[nH]c(-c7ccccn7)n6)CC5)cc4)nc3ccn12`, the half-inhibitory concentration (IC50) is 9.4 nM in series [1]; > 50000 nM in series [2]; > 50000 nM in series [3]; 18.1 nM in series [4]; 47.7 nM in series [5]; > 50000 nM in series [6]. The IC50 in series [7] was found to be 2.8 nM.
For `Sc1nnc2c3cc(-c4ccccc4)c(-c4ccc(CN5CCC(c6n[nH]c(-c7ccccn7)n6)CC5)cc4)nc3ccn12`, the IC50 in series [1] is 10.4 nM; in series [2], > 50000 nM; in series [3], > 50000 nM; in [4], 17 nM; in series [5], 108 nM; in [6], > 50000 nM. This compound had an IC50 in series [7] of 10 nM.
`Oc1nnc2c3cc(-c4ccccc4)c(-c4ccc(CN5CCC(c6n[nH]c(-c7ccccn7)n6)CC5)cc4)nc3ccn12`: the IC50 in series [1] was 6.7 nM; in [2] it was > 50000 nM; in series [3], > 50000 nM; in series [4], 27 nM; in series [5] it was 168 nM; in series [6] it was > 50000 nM. Besides, the results for the IC50 in [12] and in series [7] were 5310 nM and 2.6 nM, respectively.
As for `O=c1[nH]ccc2nc(-c3ccc(CN4CCC(c5n[nH]c(-c6ccccn6)n5)CC4)cc3)c(-c3ccccc3)cc12`, the “inhibition (INH)” value with Mus musculus [14] is 4%; in the series on Mus musculus [15], 85%. In addition, in series [12], the IC50 came out at 5610 nM. In addition, in series [16], the concentration at 20 h was found to be 3000 nM.
On to `Nc1nnc2c3cc(-c4ccccc4)c(-c4ccc(CN5CCC(n6cnc(-c7ccccn7)c6)CC5)cc4)nc3ccn12`, for which the IC50 in series [1] was found to be 2.8 nM; in series [4], 18.3 nM; in series [5] it was 74.8 nM; in series [7], 3.3 nM.
Take `ClCc1nnc2c3cc(-c4ccccc4)c(-c4ccc(CN5CCC(c6n[nH]c(-c7ccccn7)n6)CC5)cc4)nc3ccn12`: the IC50 in series [1] is 10.5 nM; in series [2], > 50000 nM; in [3], > 50000 nM; in series [4], 113 nM; in series [5] it was 483 nM; in series [6] it was > 50000 nM. Also, the half-maximal inhibitory concentration (IC50) was 2020 nM in series [12] and 26.7 nM in series [7].
For the compound `NC(=O)Nc1nnc2c3cc(-c4ccccc4)c(-c4ccc(CN5CCC(c6n[nH]c(-c7ccccn7)n6)CC5)cc4)nc3ccn12`, the IC50 in series [1] is 24.1 nM; in series [2], > 50000 nM; in [3], > 50000 nM; in [4] it was 265 nM; in [5], 1210 nM; in series [6] it was > 50000 nM. In addition, the IC50 in [7] worked out at 8.5 nM.
